Measurements published in ChEMBL document CHEMBL4359898, “Pyrazolo-benzothiazole hybrids: Synthesis, anticancer properties and evaluation of antiangiogenic activity using in vitro VEGFR-2 kinase and in vivo transgenic zebrafish model” (Eur J Med Chem, 2019).
Calls of active or inactive are those of the source. The rule behind the calls is not given here.

Assays:
[1] = test system: HT-29; test: Cytotoxicity against human HT-29 cells assessed as reduction in cell viability incubated for 72 hrs by MTT assay; details: HT-29, 72 h
[2] = test system: U-87 MG; test: Cytotoxicity against human U87MG cells assessed as reduction in cell viability incubated for 72 hrs by MTT assay
[3] = test system: A549; test: Cytotoxicity against human A549 cells assessed as reduction in cell viability incubated for 72 hrs by MTT assay; details: A549, 72 h
[4] = test system: HEK-293T; test: Cytotoxicity against HEK293T cells assessed as reduction in cell viability incubated for 72 hrs by MTT assay; details: Homo sapiens
[5] = test system: PC-3; test: Cytotoxicity against human PC3 cells assessed as reduction in cell viability incubated for 72 hrs by MTT assay; details: PC-3, 72 h
[6] = test system: Danio rerio; test: Antiangiogenic activity in transgenic fli1a:EGFP-tagged zebrafish embryo assessed as reduction in intersegmental vessel sprouting at 0.1 to 1 uM administered from 24 hrs post fertilization and measured after 72 hrs by fluorescence microscopy relative to control; type: functional; parameters: scale not given: the % may be the effect or the level left
How it was run: (§1)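 Embryos staged after natural spawning and kept in E3 medium at 28.5 °C. At 1 dpf, 10 embryos per well were placed in E3 containing compound at […] and incubated 72 h at 28.5 °C. Untreated and 1% DMSO vehicle controls were included. Larvae were anaesthetised with 0.01% tricaine and mounted in 1% low-melt agarose. ISVs were imaged in the green channel, and % defective ISVs was counted manually.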

[7] = test system: PC-3; test: Induction of apoptosis in human PC3 cells assessed as nuclei condensation incubated for 48 hrs by […] staining based fluorescence microscopy; type: functional, cell-based
How it was run: (§2)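 PC-3 cells on coverslips (1 × 10^6 per well) were incubated 48 h with […]. Cells were PBS-washed, 4% paraformaldehyde was added, and they were stained 20 min with […]. After three PBS washes, nuclei were examined by fluorescence microscopy for chromatin condensation and fragmentation.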

[8] = test system: Danio rerio; test: Antiangiogenic activity in transgenic fli1a:EGFP-tagged zebrafish embryo assessed as reduction in intersegmental vessel sprouting at 0.5 uM administered from 24 hrs post fertilization and measured after 72 hrs by fluorescence microscopy relative to control; type: functional; parameters: scale not given: the % may be the effect or the level left; how it was run: as §1
[9] = test system: PC-3; test: Induction of apoptosis in human PC3 cells assessed as late apoptotic cells at 1 uM incubated for 48 hrs by annexin V FITC and propidium iodide staining based flow cytometry (reference value: 1.2 %); type: functional
How it was run: (§3)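 PC-3 cells at 1 × 10^6 per well were treated 48 h at […]. Cells were trypsinised, washed in PBS and resuspended in annexin binding buffer. Annexin V-FITC and PI were added for 15 min at room temperature. 10000 cells were analysed by flow cytometry and sorted into quadrants as live, early apoptotic, late apoptotic or necrotic.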

[10] = test system: PC-3; test: Induction of apoptosis in human PC3 cells at incubated for 48 hrs by […] staining based fluorescence microscopy; type: functional, cell-based; how it was run: as §2
[11] = test system: PC-3; test: Induction of apoptosis in human PC3 cells assessed as necrotic cells at 1 uM incubated for 48 hrs by annexin V FITC and propidium iodide staining based flow cytometry (reference value: 1 %); type: functional; how it was run: as §3
[12] = test system: PC-3; test: Inhibition of cell migration in human PC3 cells at 5 uM incubated for 48 hrs by phase contrast microscopy based scratch wound healing assay relative to control; type: functional; details: PC-3, 48 h
How it was run: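 Confluent PC-3 monolayers were scratched with a pipette tip to leave lanes about 1 mm wide, and debris was washed off with PBS. Cells were given complete medium alone or medium containing […]. Wounds were imaged by phase contrast at time zero and after 48 h.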

[13] = test system: PC-3; test: Induction of apoptosis in human PC3 cells assessed as viable cells at 1 uM incubated for 48 hrs by annexin V FITC and propidium iodide staining based flow cytometry (reference value: 95 %); type: functional; details: PC-3, 48 h, read-out: Activity; how it was run: as §3
[14] = test system: PC-3; test: Induction of apoptosis in human PC3 cells incubated for 48 hrs by annexin V FITC and propidium iodide staining based flow cytometry; type: functional, cell-based; how it was run: as §3
[15] = test system: Danio rerio; test: Antiangiogenic activity in transgenic fli1a:EGFP-tagged zebrafish embryo assessed as reduction in intersegmental vessel sprouting at 0.1 uM administered from 24 hrs post fertilization and measured after 72 hrs by fluorescence microscopy relative to control; type: functional; parameters: scale not given: the % may be the effect or the level left; how it was run: as §1
[16] = test system: PC-3; test: Cell cycle arrest in human PC3 cells assessed as reduction in S phase population at 1 uM incubated for 48 hrs by propidium iodide staining based flow cytometry; type: functional
[17] = test system: PC-3; test: Cell cycle arrest in human PC3 cells assessed as reduction in G2/M phase population at 1 uM incubated for 48 hrs by propidium iodide staining based flow cytometry; type: functional
[18] = test system: PC-3; test: Induction of apoptosis in human PC3 cells assessed as viable cells at 5 uM incubated for 48 hrs by annexin V FITC and propidium iodide staining based flow cytometry (reference value: 95 %); type: functional; details: PC-3, 48 h, read-out: Activity; how it was run: as §3
[19] = test system: PC-3; test: Induction of apoptosis in human PC3 cells assessed as late apoptotic cells at 3 uM incubated for 48 hrs by annexin V FITC and propidium iodide staining based flow cytometry (reference value: 1.2 %); type: functional; how it was run: as §3
[20] = test system: PC-3; test: Induction of apoptosis in human PC3 cells assessed as early apoptotic cells at 5 uM incubated for 48 hrs by annexin V FITC and propidium iodide staining based flow cytometry (reference value: 2.8 %); type: functional; how it was run: as §3
[21] = test system: PC-3; test: Induction of apoptosis in human PC3 cells assessed as viable cells at 3 uM incubated for 48 hrs by annexin V FITC and propidium iodide staining based flow cytometry (reference value: 95 %); type: functional; details: PC-3, 48 h, read-out: Activity; how it was run: as §3
[22] = test system: PC-3; test: Cell cycle arrest in human PC3 cells assessed as accumulation in G0/G1 phase at 5 uM incubated for 48 hrs by propidium iodide based flow cytometry (reference value: 51.3 %); type: functional
[23] = test system: PC-3; test: Induction of apoptosis in human PC3 cells assessed as late apoptotic cells at 5 uM incubated for 48 hrs by annexin V FITC and propidium iodide staining based flow cytometry (reference value: 1.2 %); type: functional; how it was run: as §3
[24] = test system: U-87 MG; details: Homo sapiens; U-87MG ATCC
[25] = test system: PC-3; test: Induction of apoptosis in human PC3 cells assessed as early apoptotic cells at 3 uM incubated for 48 hrs by annexin V FITC and propidium iodide staining based flow cytometry (reference value: 2.8 %); type: functional; how it was run: as §3
[26] = test system: Danio rerio; test: Antiangiogenic activity in transgenic fli1a:EGFP-tagged zebrafish embryo assessed as reduction in intersegmental vessel sprouting at 1 uM administered from 24 hrs post fertilization and measured after 72 hrs by fluorescence microscopy relative to control; type: functional; parameters: scale not given: the % may be the effect or the level left; how it was run: as §1
[27] = test system: PC-3; details: Homo sapiens, 1 to 5 uM
[28] = test system: PC-3; test: Induction of apoptosis in human PC3 cells assessed as nuclei fragmentation incubated for 48 hrs by […] staining based fluorescence microscopy; type: functional, cell-based; how it was run: as §2
[29] = test system: PC-3; test: Cell cycle arrest in human PC3 cells assessed as accumulation in G0/G1 phase at 1 uM incubated for 48 hrs by propidium iodide based flow cytometry (reference value: 51.3 %); type: functional
[30] = test system: PC-3; test: Cell cycle arrest in human PC3 cells assessed as accumulation in G0/G1 phase incubated for 48 hrs by propidium iodide based flow cytometry; type: functional
[31] = test system: PC-3; test: Induction of apoptosis in human PC3 cells assessed as mitochondrial membrane potential loss incubated for 48 hrs by JC1 staining based fluorescence microscopy; type: functional, cell-based
How it was run: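 PC-3 cells were plated at 5 × 10^5 cells/mL and incubated 48 h with […]. The medium was then replaced with fresh medium containing JC-1 for 20 min. After three PBS washes, red and green fluorescence was imaged, and depolarisation was read as a rise in the green/red ratio.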

[32] = test system: PC-3; test: Induction of apoptosis in human PC3 cells assessed as early apoptotic cells at 1 uM incubated for 48 hrs by annexin V FITC and propidium iodide staining based flow cytometry (reference value: 2.8 %); type: functional; how it was run: as §3
[33] = test system: Danio rerio; test: Antiangiogenic activity in transgenic fli1a:EGFP-tagged zebrafish embryo assessed as reduction in intersegmental vessel sprouting administered from 24 hrs post fertilization and measured after 72 hrs by fluorescence microscopy; type: functional, organism-based; how it was run: as §1
[34] = test system: PC-3; test: Induction of apoptosis in human PC3 cells assessed as necrotic cells at 5 uM incubated for 48 hrs by annexin V FITC and propidium iodide staining based flow cytometry (reference value: 1 %); type: functional; how it was run: as §3
[35] = test system: PC-3; test: Induction of apoptosis in human PC3 cells assessed as necrotic cells at 3 uM incubated for 48 hrs by annexin V FITC and propidium iodide staining based flow cytometry (reference value: 1 %); type: functional; how it was run: as §3
[36] = test system: PC-3; test: Cell cycle arrest in human PC3 cells assessed as accumulation in G0/G1 phase at 3 uM incubated for 48 hrs by propidium iodide based flow cytometry (reference value: 51.3 %); type: functional
[37] = test system: PC-3; details: Homo sapiens, 3 uM

O=C(Nc1nc2ccccc2s1)c1cn(-c2ccccc2)nc1-c1ccccc1
IC50 [1]: 16.8 µM | IC50 [2]: 8.96 µM | IC50 [3]: 13.5 µM | IC50 [4]: > 50 µM | IC50 [5]: 10.4 µM

Cc1ccc2nc(NC(=O)c3cn(-c4ccccc4)nc3-c3ccc(Cl)cc3)sc2c1
IC50 [1]: 23.7 µM | IC50 [2]: 33.2 µM | IC50 [3]: 18.6 µM | IC50 [4]: 35.6 µM | IC50 [5]: 14.5 µM

COc1ccc2nc(NC(=O)c3cn(-c4ccccc4)nc3-c3ccc(Cl)cc3)sc2c1
IC50 [1]: 18.6 µM | IC50 [2]: 21.2 µM | IC50 [3]: 31.4 µM | IC50 [4]: 29.6 µM | IC50 [5]: 29.3 µM

O=C(Nc1nc2ccc(F)cc2s1)c1cn(-c2ccccc2)nc1-c1ccccc1
IC50 [1]: 9.8 µM | IC50 [2]: 5.57 µM | IC50 [3]: 10.2 µM | IC50 [4]: 17.6 µM | IC50 [5]: 3.25 µM

O=C(Nc1nc2ccc(Cl)cc2s1)c1cn(-c2ccccc2)nc1-c1ccc(Cl)cc1
IC50 [1]: 4.55 µM | IC50 [2]: 5.87 µM | IC50 [3]: 4.36 µM | IC50 [4]: 15.7 µM | IC50 [5]: 3.23 µM

COc1ccc(-c2nn(-c3ccccc3)cc2C(=O)Nc2nc3ccc(Cl)cc3s2)cc1
IC50 [1]: 6.57 µM | IC50 [2]: 8.71 µM | IC50 [3]: 4.71 µM | IC50 [4]: 12.6 µM | IC50 [5]: 6.51 µM

COc1ccc(-c2nn(-c3ccccc3)cc2C(=O)Nc2nc3ccc(C)cc3s2)cc1
IC50 [1]: 21.5 µM | IC50 [2]: > 50 µM | IC50 [3]: 27.7 µM | IC50 [4]: > 50 µM | IC50 [5]: 15.9 µM

COc1ccc(-c2nn(-c3ccccc3)cc2C(=O)Nc2nc3ccccc3s2)cc1
IC50 [1]: 10.5 µM | IC50 [2]: 11.5 µM | IC50 [3]: 13.7 µM | IC50 [4]: 18.9 µM | IC50 [5]: 6.67 µM

CNC(=O)c1ccccc1Sc1ccc2c(/C=C/c3ccccn3)n[nH]c2c1 [AXITINIB]
Activity [6]: 63.1 - 90.4%

O=C(Nc1nc2ccc(Cl)cc2s1)c1cn(-c2ccccc2)nc1-c1ccc(F)cc1
Activity [7]: Dose-dependent effect | Activity [8]: 47.3% | IC50 [1]: 3.32 µM | Activity [9]: 3.7% | Activity [10]: Dose-dependent effect | Activity [11]: 1.1% | inhibition at 5 µM [12]: 100% | viability at 1 µM [13]: 84.8% | IC50 [2]: 6.77 µM | IC50 [3]: 3.87 µM | Activity [14]: Dose-dependent effect | Activity [15]: 16% | Activity [16]: Active | Activity [17]: Active | IC50 [4]: 45.7 µM | viability at 5 µM [18]: 70.9% | Activity [19]: 6.9% | Activity [20]: 16.7% | viability at 3 µM [21]: 77.2% | Activity [22]: 81.4% | Activity [23]: 9.6% | inhibition [24]: Active | Activity [25]: 13.8% | Activity [26]: 54.5% | inhibition [27]: Active | Activity [28]: Dose-dependent effect | Activity [29]: 65.5% | Activity [30]: Dose-dependent effect | Activity [31]: Dose-dependent effect | Activity [32]: 10.4% | Activity [33]: Dose-dependent effect | IC50 [5]: 3.17 µM | Activity [34]: 2.8% | Activity [35]: 2.1% | Activity [36]: 74.8% | inhibition [37]: Active

O=C(Nc1nc2ccc(F)cc2s1)c1cn(-c2ccccc2)nc1-c1ccc(F)cc1
IC50 [1]: 4.16 µM | IC50 [2]: 12.5 µM | IC50 [3]: 6.65 µM | IC50 [4]: 16.7 µM | IC50 [5]: 5.26 µM
